Residue numbers refer to the chain shown, from its start.
Tests used:
[1] = biological target: Genome polyprotein (Hepatitis C virus genotype 1b (isolate Con1) (HCV)) (UniProt Q9WMX2); assay: Inhibition of NS5A in HCV genotype 1b Con1 infected in HB1 replicon cells assessed as decrease in viral replication by TaqMan-based assay; assay type: cell-based
[2] = biological target: Genome polyprotein (Hepatitis C virus genotype 3a (isolate NZL1) (HCV)) (UniProt Q81258); assay: Inhibition of NS5A in HCV genotype 3a NZL1 infected in HB1 replicon cells assessed as decrease in viral replication by TaqMan-based assay; assay type: cell-based
[3] = biological target: T1, Nonstructural protein 5A (Hepatitis C virus) (UniProt Q5L478); assay: Inhibition of NS5A in HCV genotype 1a infected in HuH7 replicon cells assessed as decrease in viral replication after 3 days by RT-PCR method; assay type: cell-based; conditions: Hepatitis C virus subtype 1a
T1 sequence (whole entry): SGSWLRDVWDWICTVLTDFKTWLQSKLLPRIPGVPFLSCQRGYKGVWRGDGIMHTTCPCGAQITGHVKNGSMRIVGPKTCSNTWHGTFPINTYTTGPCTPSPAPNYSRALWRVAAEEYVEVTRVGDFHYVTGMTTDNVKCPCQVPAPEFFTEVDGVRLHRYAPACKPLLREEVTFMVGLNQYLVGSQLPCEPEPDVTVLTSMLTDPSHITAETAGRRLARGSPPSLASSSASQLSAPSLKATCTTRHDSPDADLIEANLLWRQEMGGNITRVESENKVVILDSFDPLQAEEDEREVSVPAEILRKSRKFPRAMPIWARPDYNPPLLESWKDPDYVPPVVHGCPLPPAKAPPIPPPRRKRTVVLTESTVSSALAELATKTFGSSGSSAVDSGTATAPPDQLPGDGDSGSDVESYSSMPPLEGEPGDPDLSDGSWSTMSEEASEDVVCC

[4] = biological target: T1, Nonstructural protein 5A (Hepatitis C virus); assay: Inhibition of NS5A in HCV genotype 1b infected in HuH7 replicon cells assessed as decrease in viral replication after 3 days by RT-PCR method; assay type: cell-based; conditions: Hepatitis C virus subtype 1b
[5] = biological target: T1, Nonstructural protein 5A (Hepatitis C virus); assay: Inhibition of NS5A L31M mutant in HCV genotype 2b infected in HuH7 replicon cells assessed as decrease in viral replication after 3 days by RT-PCR method; assay type: cell-based; conditions: Hepatitis C virus subtype 2b
[6] = biological target: T1, Nonstructural protein 5A (Hepatitis C virus); assay: Inhibition of NS5A in HCV genotype 3a infected in HuH7 replicon cells assessed as decrease in viral replication after 3 days by RT-PCR method; assay type: cell-based; conditions: Hepatitis C virus subtype 3a
[7] = biological target: T1, Nonstructural protein 5A (Hepatitis C virus); assay: Inhibition of NS5A in HCV genotype 4a infected in HuH7 replicon cells assessed as decrease in viral replication after 3 days by RT-PCR method; assay type: cell-based; conditions: Hepatitis C virus subtype 4a
[8] = system: T2, Nonstructural protein 5A (Hepatitis C virus), Q5L478 [Y93H]; assay: Inhibition of NS5A Y93H mutant in HCV genotype 1a infected in HuH7 replicon cells assessed as decrease in viral replication after 3 days by RT-PCR method; assay type: cell-based; conditions: Hepatitis C virus subtype 1a
T2 sequence (whole entry): T1 sequence (whole entry) with Y93H

[9] = biological target: T1, Nonstructural protein 5A (Hepatitis C virus); assay: Inhibition of NS5A L31V mutant in HCV genotype 1a infected in HuH7 replicon cells assessed as decrease in viral replication after 3 days by RT-PCR method; assay type: cell-based; conditions: Hepatitis C virus subtype 1a
[10] = Half life in Wistar Han rat at 2 mg/kg, iv by LC/MS method; assay type: ADME, organism-based; conditions: in vivo
How it was run: (§1)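 Male Wistar Han rats, two per group, dosed IV at 2 mg/kg in 60% PEG200. Plasma was obtained by centrifuging the blood, and compound concentrations were measured by LC/MS.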

[11] = Half life in Beagle dog at 1 mg/kg, iv by LC/MS method; assay type: ADME, organism-based, Canis lupus familiaris; conditions: in vivo
How it was run: (§2)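 Beagle dogs, two animals per group, dosed IV at 1 mg/kg in 60% PEG200. Plasma was prepared from collected blood by centrifugation, and compound was quantified by LC/MS.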

[12] = Clearance in Wistar Han rat at 2 mg/kg, iv by LC/MS method; assay type: ADME, organism-based; conditions: in vivo; how it was run: as §1
[13] = Clearance in Beagle dog at 1 mg/kg, iv by LC/MS method; assay type: ADME, organism-based, Canis lupus familiaris; conditions: in vivo; how it was run: as §2
[14] = AUC in Wistar Han rat at 10 mg/kg, po by LC/MS method; assay type: ADME, organism-based; conditions: in vivo
How it was run: (§3)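 Male Wistar Han rats, two per dosing group, dosed orally at 10 mg/kg in 10% TWEEN. Plasma was separated from collected blood by centrifugation and analysed by LC/MS.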

[15] = AUC in Beagle dog at 5 mg/kg, po by LC/MS method; assay type: ADME, organism-based, Canis lupus familiaris; conditions: in vivo
How it was run: (§4)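 Beagle dogs, two animals per dosing group. Oral dose was given in 10% TWEEN. Blood was collected and spun to plasma, and plasma compound levels were measured by LC/MS.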

[16] = Cmax in Wistar Han rat at 10 mg/kg, po by LC/MS method; assay type: ADME, organism-based; set-up: dose 10 mg/kg, route oral; conditions: in vivo; how it was run: as §3
[17] = Cmax in Beagle dog at 5 mg/kg, po by LC/MS method; assay type: ADME, organism-based, Canis lupus familiaris; set-up: dose 5 mg/kg, route oral; conditions: in vivo; how it was run: as §4
[18] = Drug level in Wistar Han rat at 10 mg/kg, po measured at 24 hrs by LC/MS method; assay type: ADME, organism-based; conditions: in vivo, read-out: Drug uptake; how it was run: as §3
[19] = Drug level in Beagle dog at 5 mg/kg, po measured at 24 hrs by LC/MS method; assay type: ADME, organism-based, Canis lupus familiaris; conditions: in vivo, read-out: Drug uptake; how it was run: as §4
[20] = Oral bioavailability in Wistar Han rat at 10 mg/kg by LC/MS method; assay type: ADME, organism-based; conditions: in vivo; how it was run: as §3
[21] = Oral bioavailability in Beagle dog at 5 mg/kg by LC/MS method; assay type: ADME, organism-based, Canis lupus familiaris; conditions: in vivo; how it was run: as §4
[22] = Tmax in Wistar Han rat at 10 mg/kg, po by LC/MS method; assay type: ADME, organism-based; conditions: in vivo; how it was run: as §3
[23] = MRT in Wistar Han rat at 10 mg/kg, po by LC/MS method; assay type: ADME, organism-based; conditions: in vivo; how it was run: as §3
[24] = AUC in Wistar Han rat at 100 mg/kg, po by LC/MS method; assay type: ADME, organism-based; conditions: in vivo
How it was run: (§5)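 Single rising oral dose study in fed male Wistar Han rats, dosed PO in 10% TWEEN at the indicated doses. Plasma was obtained by centrifuging the blood, and compound levels were determined by LC/MS.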

[25] = Cmax in Wistar Han rat at 100 mg/kg, po by LC/MS method; assay type: ADME, organism-based; set-up: dose 100 mg/kg, route oral; conditions: in vivo; how it was run: as §5
[26] = Drug level in Wistar Han rat at 100 mg/kg, po measured at 24 hrs by LC/MS method; assay type: ADME, organism-based; conditions: in vivo, read-out: Drug uptake; how it was run: as §5
[27] = Tmax in Wistar Han rat at 100 mg/kg, po by LC/MS method; assay type: ADME, organism-based; conditions: in vivo; how it was run: as §5
[28] = MRT in Wistar Han rat at 100 mg/kg, po by LC/MS method; assay type: ADME, organism-based; conditions: in vivo; how it was run: as §5
[29] = AUC in Wistar Han rat at 300 mg/kg, po by LC/MS method; assay type: ADME, organism-based; conditions: in vivo; how it was run: as §5
[30] = Cmax in Wistar Han rat at 300 mg/kg, po by LC/MS method; assay type: ADME, organism-based; set-up: dose 300 mg/kg, route oral; conditions: in vivo; how it was run: as §5
[31] = Drug level in Wistar Han rat at 300 mg/kg, po measured at 24 hrs by LC/MS method; assay type: ADME, organism-based; conditions: in vivo, read-out: Drug uptake; how it was run: as §5
[32] = Tmax in Wistar Han rat at 300 mg/kg, po by LC/MS method; assay type: ADME, organism-based; conditions: in vivo; how it was run: as §5
[33] = MRT in Wistar Han rat at 300 mg/kg, po by LC/MS method; assay type: ADME, organism-based; conditions: in vivo; how it was run: as §5
[34] = system: Hepatitis C virus subtype 1a; assay: Resistance ratio of EC90 for NS5A L31V mutant in HCV genotype 1a infected in HuH7 replicon cells to EC90 for NS5A in HCV genotype 1a infected in HuH7 replicon cells; assay type: cell-based
[35] = system: Hepatitis C virus subtype 1a; assay: Resistance ratio of EC90 for NS5A Y93H mutant in HCV genotype 1a infected in HuH7 replicon cells to EC90 for NS5A in HCV genotype 1a infected in HuH7 replicon cells; assay type: cell-based
[36] = Resistance ratio of EC90 for NS5A in HCV genotype 1b infected in HuH7 replicon cells to EC90 for NS5A in HCV genotype 1a infected in HuH7 replicon cells; assay type: cell-based
[37] = Resistance ratio of EC90 for NS5A L31M mutant in HCV genotype 2b infected in HuH7 replicon cells to EC90 for NS5A in HCV genotype 1a infected in HuH7 replicon cells; assay type: cell-based
[38] = Resistance ratio of EC90 for NS5A in HCV genotype 3a infected in HuH7 replicon cells to EC90 for NS5A in HCV genotype 1a infected in HuH7 replicon cells; assay type: cell-based
[39] = Resistance ratio of EC90 for NS5A in HCV genotype 4a infected in HuH7 replicon cells to EC90 for NS5A in HCV genotype 1a infected in HuH7 replicon cells; assay type: cell-based

Chain of Genome polyprotein (Hepatitis C virus genotype 1b (isolate Con1) (HCV)) (Q9WMX2 whole entry): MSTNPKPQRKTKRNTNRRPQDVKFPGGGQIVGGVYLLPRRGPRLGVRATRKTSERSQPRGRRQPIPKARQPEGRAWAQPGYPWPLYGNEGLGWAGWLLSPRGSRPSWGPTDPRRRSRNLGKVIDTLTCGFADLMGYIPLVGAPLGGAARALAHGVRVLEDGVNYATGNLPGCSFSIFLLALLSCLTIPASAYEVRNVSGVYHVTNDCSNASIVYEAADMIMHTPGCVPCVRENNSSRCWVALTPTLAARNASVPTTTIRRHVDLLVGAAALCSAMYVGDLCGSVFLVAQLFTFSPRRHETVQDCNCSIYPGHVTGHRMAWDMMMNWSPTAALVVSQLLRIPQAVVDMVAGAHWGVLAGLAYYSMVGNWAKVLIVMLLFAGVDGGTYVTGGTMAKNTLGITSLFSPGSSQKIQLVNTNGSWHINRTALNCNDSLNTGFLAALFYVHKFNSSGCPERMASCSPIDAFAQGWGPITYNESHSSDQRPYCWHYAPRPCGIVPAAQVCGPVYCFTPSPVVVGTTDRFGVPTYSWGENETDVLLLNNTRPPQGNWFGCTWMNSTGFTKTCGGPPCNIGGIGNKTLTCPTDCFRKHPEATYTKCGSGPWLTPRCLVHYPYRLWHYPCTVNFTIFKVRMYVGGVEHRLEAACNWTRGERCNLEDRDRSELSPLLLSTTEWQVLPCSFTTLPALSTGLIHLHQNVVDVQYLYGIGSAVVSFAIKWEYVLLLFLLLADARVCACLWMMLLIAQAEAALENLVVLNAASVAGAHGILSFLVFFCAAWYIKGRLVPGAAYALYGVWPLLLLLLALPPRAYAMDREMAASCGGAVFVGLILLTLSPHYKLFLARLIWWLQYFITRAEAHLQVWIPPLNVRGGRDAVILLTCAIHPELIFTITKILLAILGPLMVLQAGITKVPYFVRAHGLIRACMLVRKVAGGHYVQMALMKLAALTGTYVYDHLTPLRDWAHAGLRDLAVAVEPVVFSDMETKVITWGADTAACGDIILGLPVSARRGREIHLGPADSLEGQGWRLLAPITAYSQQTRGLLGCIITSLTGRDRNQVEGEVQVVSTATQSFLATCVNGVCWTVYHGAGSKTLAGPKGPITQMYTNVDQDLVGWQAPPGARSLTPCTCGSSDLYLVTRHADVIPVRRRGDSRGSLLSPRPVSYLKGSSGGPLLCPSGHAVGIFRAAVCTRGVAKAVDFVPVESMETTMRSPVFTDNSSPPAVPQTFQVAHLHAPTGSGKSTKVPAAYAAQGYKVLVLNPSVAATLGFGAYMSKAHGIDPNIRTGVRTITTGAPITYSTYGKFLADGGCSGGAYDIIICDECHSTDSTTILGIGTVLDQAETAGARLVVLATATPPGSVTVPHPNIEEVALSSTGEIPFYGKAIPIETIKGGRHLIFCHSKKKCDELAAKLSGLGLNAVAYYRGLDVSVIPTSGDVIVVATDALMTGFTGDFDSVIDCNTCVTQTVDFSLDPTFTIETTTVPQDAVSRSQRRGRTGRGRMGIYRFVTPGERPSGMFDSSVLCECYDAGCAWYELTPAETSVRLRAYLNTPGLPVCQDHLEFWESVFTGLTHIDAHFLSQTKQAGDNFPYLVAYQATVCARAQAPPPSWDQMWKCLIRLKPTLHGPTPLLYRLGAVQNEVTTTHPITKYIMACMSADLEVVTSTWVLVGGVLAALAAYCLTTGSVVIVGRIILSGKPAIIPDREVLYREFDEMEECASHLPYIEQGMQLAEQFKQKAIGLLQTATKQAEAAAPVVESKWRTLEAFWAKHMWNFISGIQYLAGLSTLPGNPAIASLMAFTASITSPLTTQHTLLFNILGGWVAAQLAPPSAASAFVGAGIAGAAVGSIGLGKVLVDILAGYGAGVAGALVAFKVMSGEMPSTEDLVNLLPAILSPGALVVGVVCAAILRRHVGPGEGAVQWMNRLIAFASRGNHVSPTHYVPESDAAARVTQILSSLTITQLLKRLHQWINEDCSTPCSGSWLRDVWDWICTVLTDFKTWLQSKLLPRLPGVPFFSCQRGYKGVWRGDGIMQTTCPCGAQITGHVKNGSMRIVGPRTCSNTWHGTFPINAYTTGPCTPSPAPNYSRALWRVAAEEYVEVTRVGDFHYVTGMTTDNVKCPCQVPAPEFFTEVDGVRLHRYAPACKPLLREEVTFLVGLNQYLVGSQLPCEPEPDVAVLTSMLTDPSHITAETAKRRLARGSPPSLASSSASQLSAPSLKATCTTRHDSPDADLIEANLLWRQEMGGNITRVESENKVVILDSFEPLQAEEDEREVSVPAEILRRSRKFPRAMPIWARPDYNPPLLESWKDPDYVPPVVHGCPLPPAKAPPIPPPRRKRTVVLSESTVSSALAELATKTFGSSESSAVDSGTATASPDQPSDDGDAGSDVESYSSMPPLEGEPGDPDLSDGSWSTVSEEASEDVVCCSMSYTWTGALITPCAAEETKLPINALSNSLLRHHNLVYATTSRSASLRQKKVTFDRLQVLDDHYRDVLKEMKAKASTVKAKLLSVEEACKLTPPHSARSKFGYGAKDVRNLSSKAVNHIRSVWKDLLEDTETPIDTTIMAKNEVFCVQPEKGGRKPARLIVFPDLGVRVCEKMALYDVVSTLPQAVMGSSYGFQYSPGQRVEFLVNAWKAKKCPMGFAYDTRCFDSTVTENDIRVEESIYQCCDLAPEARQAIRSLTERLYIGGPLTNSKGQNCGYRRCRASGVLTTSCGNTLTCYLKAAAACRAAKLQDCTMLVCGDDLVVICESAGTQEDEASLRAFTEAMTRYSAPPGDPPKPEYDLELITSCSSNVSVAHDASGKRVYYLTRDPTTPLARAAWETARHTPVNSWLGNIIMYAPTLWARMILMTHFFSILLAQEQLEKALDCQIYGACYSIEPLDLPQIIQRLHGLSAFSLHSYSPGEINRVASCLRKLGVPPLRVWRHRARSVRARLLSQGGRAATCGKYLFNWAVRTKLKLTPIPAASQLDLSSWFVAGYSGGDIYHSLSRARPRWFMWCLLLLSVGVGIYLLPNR

COC(=O)N[C@H](C(=O)N1CCC[C@H]1c1nc(-c2ccc3c(c2)O[C@@H](c2ccccc2)n2c-3cc3cc(-c4c[nH]c([C@@H]5CCCN5C(=O)[C@@H](NC(=O)OC)C(C)C)n4)ccc32)c[nH]1)C(C)C
EC90 [1]: 6 pM
EC90 [2]: 120 pM

COC(=O)N[C@H](C(=O)N1CCC[C@H]1c1ncc(-c2cc(F)c3c(c2)O[C@@H](c2ccc(C4CC4)s2)n2c-3cc3cc(-c4cnc([C@@H]5CCCN5C(=O)[C@@H](NC(=O)OC)C5CCOCC5)[nH]4)ccc32)[nH]1)C(C)C
EC90 [3]: 4 pM
EC90 [4]: 5 pM
EC90 [5]: 14 pM
EC90 [6]: 8 pM
EC90 [7]: 5 pM
EC90 [8]: 18 pM
EC90 [9]: 6 pM
half-life [10]: 4 h
half-life [11]: 4.2 h
clearance [12]: 18 mL/min/kg
clearance [13]: 4 mL/min/kg
AUC [14]: 0.14 to 0.29 µM·h
AUC [15]: 2.61 µM·h
Cmax [16]: 34 to 20000 nM
Cmax [17]: 460 nM
concentration at 24 h [18]: 2 to 1000 nM
concentration at 24 h [19]: 22 nM
bioavailability [20]: 3.1%
bioavailability [21]: 11%
Tmax [22]: 3 h
MRT [23]: 7.9 h
AUC [24]: 1.64 µM·h
Cmax [25]: 200 nM
concentration at 24 h [26]: 11 nM
Tmax [27]: 4 h
MRT [28]: 8.3 h
AUC [29]: 3.99 µM·h
Cmax [30]: 360 nM
concentration at 24 h [31]: 32 nM
Tmax [32]: 4 h
MRT [33]: 9.9 h
Ratio [34]: < 10
Ratio [35]: < 10
Ratio [36]: < 10
Ratio [37]: < 10
Ratio [38]: < 10
Ratio [39]: < 10

Source: ChEMBL document CHEMBL4177770, “Discovery of MK-6169, a Potent Pan-Genotype Hepatitis C Virus NS5A Inhibitor with Optimized Activity against Common Resistance-Associated Substitutions” (J Med Chem, 2018)
